Source: ChEMBL document CHEMBL1130216, “Design, synthesis, and dopamine receptor modulating activity of diketopiperazine peptidomimetics of L-prolyl-L-leucylglycinamide” (J Med Chem, 1997)
Where a SMILES comes first, the peptide text is derived from it.

Legend:
[1] = molecular target: D(2) dopamine receptor (Bos taurus) (UniProt P20288); experiment: Percentage of receptor in the high affinity form for the compound to Dopamine receptor D2 in absence of Gpp(NH)p; assay type: functional
Procedure, shortened: (§1)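 Bovine striatal membranes (150-200 µg protein) were incubated with 0.2 nM [3H]spiroperidol and varying N-propylnorapomorphine, with or without 100 µM Gpp(NH)p and 100 nM peptidomimetic, plus 50 nM ketanserin, for 1 h at 22 °C, then GF/B filtered. Nonspecific binding was set with 1.0 µM (+)-butaclamol. A two-site fit gave high/low-affinity fractions; Ki values came via Cheng-Prusoff. Mean ± SEM of 3-4 experiments.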

[2] = molecular target: D(2) dopamine receptor (Bos taurus) (UniProt P20288); experiment: Percentage of receptor in the low affinity form for the compound to Dopamine receptor D2 in absence of Gpp(NH)p; assay type: functional; procedure, shortened: as §1
[3] = molecular target: D(2) dopamine receptor (Bos taurus) (UniProt P20288); experiment: Percentage of receptor in the low affinity form for the compound to Dopamine receptor D2 in presence of Gpp(NH)p; assay type: functional; procedure, shortened: as §1
[4] = molecular target: D(2) dopamine receptor (Bos taurus) (UniProt P20288); experiment: Percentage of receptor in the high affinity form for the compound to Dopamine receptor D2 in presence of Gpp(NH)p; assay type: functional; procedure, shortened: as §1
[5] = molecular target: D(2) dopamine receptor (Bos taurus) (UniProt P20288); experiment: Percentage of receptor in the low affinity form for the compound in absence of Gpp(NH)p (Pre treated with 1 uM) to Dopamine receptor D2
[6] = molecular target: D(2) dopamine receptor (Bos taurus) (UniProt P20288); experiment: Percentage of receptor in the high affinity form for the compound in absence of Gpp(NH)p (Pre treated with 1 uM) to Dopamine receptor D2
[7] = molecular target: D(2) dopamine receptor (Bos taurus) (UniProt P20288); experiment: Percentage of receptor in the low affinity form for the compound to Dopamine receptor D2 in presence of Gpp(NH)p (pre treated with 1 uM)
[8] = molecular target: D(2) dopamine receptor (Bos taurus) (UniProt P20288); experiment: Percentage of receptor in the high affinity form for the compound to Dopamine receptor D2 in presence of Gpp(NH)p (pre treated with 1 uM); assay type: functional

Chain of D(2) dopamine receptor (Bos taurus) (P20288 whole entry): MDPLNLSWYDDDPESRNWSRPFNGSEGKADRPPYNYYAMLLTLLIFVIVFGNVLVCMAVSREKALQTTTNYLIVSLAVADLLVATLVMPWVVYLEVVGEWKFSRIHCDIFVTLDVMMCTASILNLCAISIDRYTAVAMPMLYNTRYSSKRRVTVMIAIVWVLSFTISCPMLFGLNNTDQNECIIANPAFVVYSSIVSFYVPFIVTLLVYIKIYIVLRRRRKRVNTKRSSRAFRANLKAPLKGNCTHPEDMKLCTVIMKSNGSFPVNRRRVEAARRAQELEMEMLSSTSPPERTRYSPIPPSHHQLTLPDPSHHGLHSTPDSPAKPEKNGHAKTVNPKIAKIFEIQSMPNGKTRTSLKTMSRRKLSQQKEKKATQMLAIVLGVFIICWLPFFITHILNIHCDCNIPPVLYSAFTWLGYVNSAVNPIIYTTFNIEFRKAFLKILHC

Structure (SMILES)	RH [1] [%]	RL [2] [%]	RL [3] [%]	RH [4] [%]	RL [5] [%]	RH [6] [%]	RL [7] [%]	RH [8] [%]
NC(=O)[C@H]1CS[C@@H]2C[C@@H](N3CC(=O)N4CCC[C@H]4C3=O)C(=O)N12	49	51	81.5	18.5				
CC(C)C[C@H](NC(=O)[C@@H]1CCCN1)C(=O)NCC(N)=O (H-Pro-Leu-Gly-NH2)	49	51	82	19	41	61	72	32
CC(C)C[C@@H](C(=O)NCC(N)=O)N1CC(=O)N2CCC[C@H]2C1=O	56.2	43.8	81.2	18.8				
NC(=O)CN1CC[C@@H](N2CC(=O)N3CCC[C@H]3C2=O)C1=O	46	55	78	22				
